# Screens: PubChem, several laboratories
# In the library only some 2.8% were active in any assay of this set; here they are far more common.
# Yeast lifespan up: yeast lifespan extension; S. cerevisiae growth with nicotinamide, OD615; deaD strain in restrictive glucose medium; 130,000 tested, 0.68% active; inhibition of the nicotinamide effect, % at 10 µM; AID 775;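 active = inhibition above a set limit, placed 3 SD over the median of all compounds, cut at about 26% in these data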;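 note: 0% = nicotinamide-treated wells and 100% = cells grown without nicotinamide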
#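 System: DeaD-strain S. cerevisiae / Buffer or medium: CSMM-D, restrictive glucose (dextrose) synthetic minimal medium / Probe or stimulus: nicotinamide, 1.5 mM, co-present with compound / Compound: one concentration, 10 µM, DMSO 0.25% / Incubation: 48 h compound exposure at 30 °C, humidified / Technique: optical density (absorbance) at 615 nm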
# sdo1 growth: sdo1-depleted yeast growth rescue | S. cerevisiae sdo1-depleted JHY4D growth rescue, OD600 30 h; stronger effect = higher value; pdr5 snq2 efflux-pump mutant strain | z-score at 10 µM | 140,000 tested, 0.21% active;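 active = z-score above 3 at both the 24 hr and the 30 hr optical density reads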;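 note: z-score against mean and SD of all compound wells on the same plate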
# bCat KO growth: beta-catenin-lacking colon tumor cell growth suppression. viability, % at 10 µM. HCT116 beta-catenin knockout viability, CellTiter-Glo, 60 h; stronger effect = lower value. 140,000 tested, 1.5% active;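 active = viability at or under a set limit, the compound median less 4 SD, cut at about 6% in these data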;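 note: 0% = Hyamine 1622 control at 20 µM and 100% = untreated cell control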
# PTEN del growth: PTEN-deleted cell growth suppression; viability, % at 10 µM; AID 827; 140,000 tested, 1.2% active; HCT116 PTEN-null viability, CellTiter-Glo, 60 h; stronger effect = lower value;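 active = viability at or below a set limit, 4 SD under the median of all tested compounds, cut at about 3.7% in these data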;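 note: PTEN knockout HCT116 line with beta catenin targeted HCT116 as companion control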
# Yeast growth inh: reduces growth of yeast BB579 in restrictive medium; inhibition, % at 10 µM; 140,000 tested, 0.51% active; S. cerevisiae BB579 growth, OD615, 48 h; AID 804;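 active = inhibition above a set limit, 3 SD over the mean compound inhibition, cut at about 44% in these data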
#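 Assay system: S. cerevisiae DeaD strain BB579 yeast. Medium: CSMM-D restrictive synthetic medium containing dextrose (glucose). Times: 4 h cell preincubation, 48 h compound exposure, 30 °C humidified. Signal: OD615 turbidity measurement. Benchmarks: positive control amphotericin B 10 µg/mL.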
# An asterisk follows results filed as active; nt = no result shown.
SMILES,Yeast lifespan up,sdo1 growth,bCat KO growth,PTEN del growth,Yeast growth inh
CCC(=O)N1c2ccccc2[C@@H](N(C(C)=O)c2ccccc2)C[C@H]1C,1,-0.94,59,71,-56
CC1(C)C(=O)Nc2ccccc2N1C(=O)COC(=O)c1ccc(Cl)c(S(=O)(=O)NCc2ccccc2)c1,-6,-0.05,64,64,-63
CN1CCN(CCCNC(=O)c2cc3c(-c4ccc(Cl)cc4)nn(C)c3s2)CC1,-12,-0.19,1.5*,1.7*,31
Cc1noc(C)c1CS(=O)(=O)c1ccc(Br)cc1,56*,0.29,82,91,1
CNC(=S)N/N=C/c1cn(CCOc2cccc(OC)c2)c2ccccc12,-4,-0.81,62,57,-37
CC1CCCCC12NC(=O)N(CC(=O)Nc1ccc(N3CCOCC3)cc1)C2=O (stereo not drawn),-6,0.26,93,98,-2
CC1(C)CC(=O)C2=C(C1)Oc1ncn(Cc3ccco3)c(=N)c1C2c1ccccc1 (stereo not drawn),-6,-1.4,78,71,-24
COc1ccc(CCNC(=O)c2cnn3c(C(F)F)cc(C)nc23)cc1OC,3,1.4,91,88,51*
CCOC(=O)Cn1nc(-c2ccccc2)c2cnc3ccc(CC)cc3c21,-3,-0.99,91,96,-6
O=C(N/N=C/c1coc2ccccc2c1=O)c1cn(-c2ccccc2)nc1-c1ccc(F)cc1,29*,-1.4,84,75,-38
O=C(CSc1nnc(SCc2cccc3ccccc23)s1)N=Nc1c(O)[nH]c2ccccc12,4,-0.49,4.3*,1.0*,-49
Oc1ccccc1C=NCC(O)c1ccccc1 (stereo not drawn),4,-0.3,97,98,-25
O=C(NCC1CCCO1)c1c(O)c2ccccc2[nH]c1=O (stereo not drawn),57*,-2.2,104,104,-18
CCCCCC(=O)O[C@]1(C(C)=O)CC[C@H]2[C@@H]3CCC4=CC(=O)CC[C@]4(C)[C@H]3CC[C@@]21C,7,-1.1,4.8*,7,-47
Nc1nsc2ccccc12,-8,-2.3,4.7*,4,46*
CCOC(=O)c1sc(NC(=O)CSc2nnnn2-c2ccccc2)nc1C,-9,-1,99,101,-41
CCOC(=O)c1sc(NC(=O)c2ccc(Cl)s2)cc1C,-9,-0.75,90,96,9
CS(=O)(=O)c1ccc(Sc2nc3ccccc3[nH]2)c([N+](=O)[O-])c1,-18,0.76,65,61,-27
O=[N+]([O-])c1ncn(Cc2c(Cl)cccc2Cl)n1,3,1.5,92,86,2
CCCn1c(CNc2ccccc2O)nc2ccccc21,4,-0.26,53,48,45*
Cc1ccc(NC(=O)c2noc3c2CCc2ccccc2-3)cc1,-25,0.86,84,76,-56
COc1cc(OC)cc(-c2nc3ccccc3c(=O)n2OC(=O)c2ccc(Br)cc2)c1,71*,-0.25,87,86,-11
Cc1ccc(/C=C/C(=O)c2cc(Br)ccc2OC(=O)c2ccco2)cc1,-7,-1.1,54,53,-41
Brc1ccc2c(c1)C(C1=NCCN1)c1ccccc1CS2 (stereo not drawn),9,0.5,18,21,-20
Cc1cccc(NS(=O)(=O)c2cc(C(=O)N3CCc4ccccc4C3)ccc2Cl)c1C,1,-1.5,64,54,-10
SMILES,Yeast lifespan up,sdo1 growth,bCat KO growth,PTEN del growth,Yeast growth inh
COC(=O)c1ccc(OCC(=O)c2cccc(OC)c2)cc1,-3,-0.07,97,93,-40
C[N+](C)(CC#Cc1ccccc1)CC(=O)c1ccc(Cl)cc1,3,0.29,74,73,-10
COc1ccc(CN2CCOCC2)cc1,-5,0.07,109,101,-67
CCn1c2ccc(Cl)cc2c2nc3ccccc3nc21,-22,-1.4,79,90,1
COCc1cc(CN2CCCC2)c(O)c2ncccc12,0,0.36,6,5,1
COc1ccc(-n2c(CNc3ccc(C)cc3)nnc2SCC(=O)Nc2nc(-c3ccccc3)cs2)cc1,-10,-0.26,0.8*,0.4*,-19
Cc1cc(C(=O)Nn2c(-c3ccc(Br)cc3)nc3ccccc3c2=O)ccc1[N+](=O)[O-],3,-0.45,73,75,-31
Cc1ccc(/C(=N\O)c2oc3c(C)c4oc(=O)cc(C)c4cc3c2C)cc1,nt,-0.89,2.0*,2.6*,-36
Cc1ccc(S(=O)(=O)Nc2ccccc2/C=N/c2nc3ccccc3n2C(C)C)cc1,53*,-1,83,71,-10
CC(C(=O)Nc1cccnc1)N1C(=O)C2C3C=CC(C3)C2C1=O (stereo not drawn),-18,1.8,82,99,-20
COc1ccc(C2c3c(ncn(CCN4CCOCC4)c3=N)Oc3ccc4ccccc4c32)cc1 (stereo not drawn),-14,-0.71,1.5*,1.1*,-37
CCCSc1cc(NCCOC(C)=O)c([N+](=O)[O-])c2nonc12,1,0.94,91,89,-2
Cc1cc(C)n(-c2ccc3cccc(NS(C)(=O)=O)c3n2)n1,-8,-0.62,3.6*,5,-57
O=C(c1ccc2c(=O)n(CC3CCCO3)c(=S)[nH]c2c1)N1CCN(c2ccccc2)CC1 (stereo not drawn),-23,0.74,1.1*,1.5*,-61
CC(C)c1ccccc1NC(=S)NCc1ccccc1F,5,-0.26,90,101,-4
O=C(Nc1nc(-c2ccccn2)cs1)c1ccc(Cl)s1,-13,-2.6,8,16,95*
COc1ccc(-c2nsc(C(=O)N(c3ccc(F)cc3)C(C(=O)NC3CCCC3)c3ccc(OC)cc3)c2N)cc1 (stereo not drawn),6,0.59,80,86,-31
O=C(NCCn1ccc2ccccc21)c1ccc(S(=O)(=O)N2CCOCC2)cc1,-5,1,86,85,-57
O=C1c2cccc3cccc(c23)C(=O)N1c1cccnc1,-31,1.6,103,111,49*
CCc1ccc(-c2nc(CN3CCCC(C(=O)NCCc4ccc(OC)c(OC)c4)C3)c(C)o2)cc1 (stereo not drawn),-10,-2,1.9*,3.0*,14
CS(=O)(=O)N1CCN(c2ccc([N+](=O)[O-])c(NCc3ccc(Cl)cc3)c2)CC1,-3,-1.2,2.2*,6,-24
CCOc1ccc(/C=C/C(=O)c2cc(Br)ccc(=O)c2O)cc1,4,12,9,9,93*
N#Cc1ccc(/C=C/C(=O)c2ccco2)cc1,21,0,2.3*,1.6*,-12
COc1ccc(C(NC(C)=O)c2ccc3cccnc3c2O)c(OC)c1 (stereo not drawn),nt,1.8,3.7*,2.5*,-12
O=C(CCc1ccccc1)NCCCN1CCOCC1,66*,1.1,102,100,6
N/C(Cc1ccc(Cl)cc1)=N\OC(=O)c1cccc2ccccc12,-11,-2.2,39,41,99*
O=C(C(=O)N1CCCc2ccccc21)N1CCCc2ccccc21,1,-0.09,101,91,-8
